The subject of experiment [1] is Vero. Kind of experiment: Cytotoxicity against african green monkey Vero cells by SRB assay. The format is cell-based, Chlorocebus sabaeus. The method in brief: (§1)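 Colorimetric cytotoxicity assay. IC50 given as mean ± SD (n = 3), curve fits with R2 > 0.9. Ellipticine served as positive control.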
For orientation: The SRB assay estimates cell density from bound dye.

Experiment [2] relates to KB. Put plainly: Cytotoxicity against human KB cells by SRB assay. The format is functional, cell-based. The method in brief: as §1
Experiment [3] has as its system NCI-H187. Put plainly: Cytotoxicity against human NCI-H187 cells by SRB assay. The format is functional, cell-based. Put shortly: as §1
Experiment [4] can be described thus: Cytotoxicity against human BC cells by SRB assay. The experiment is classed as functional, cell-based. The method in brief: as §1
In experiment [5] the test system is Candida albicans. Kind of experiment: Antifungal activity against Candida albicans. The format is functional, organism-based. Put shortly: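 Colorimetric growth-inhibition assay against Candida albicans; IC50 values reported.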
Experiment [6] has as its system Plasmodium falciparum. Put plainly: Antiplasmodial activity after 24 hrs against Plasmodium falciparum K1 by [G-3H]hypoxanthine uptake. The experiment is classed as functional, organism-based. As to conditions: K1, 24 h; call rule not given here. Put shortly: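 P. falciparum K1 tested by a microculture radioisotope technique, with IC50 as the read-out.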
In experiment [7] the test system is Mycobacterium tuberculosis. Kind of experiment: Antitubercular activity against Mycobacterium tuberculosis H37Ra after 4 days by microplate alamar blue assay. The format is functional. As to conditions: 96 h. The method in brief:
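M. tuberculosis H37Ra tested by microplate Alamar Blue assay. MIC was taken as the lowest concentration giving ≥90% growth inhibition.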
On the technique in general: The colour change of resazurin is a common sign of viable cells or microbes.

[8] abbreviates: Chlorocebus sabaeus, Vero, read-out: IC50.
The mark [9] stands for this setting: Homo sapiens, KB, read-out: IC50.
Where [10] appears, read: Homo sapiens, NCI-H187, read-out: IC50.
[11] abbreviates: Homo sapiens, BC, read-out: IC50.

Experimental findings from ChEMBL document CHEMBL1151838, “Isariotins E and F, spirocyclic and bicyclic hemiacetals from the entomopathogenic fungus Isaria tenuipes BCC 12625” (J Nat Prod, 2009) are described below.

In brackets after ≈: the same amount, converted by molar mass.

Broadly, the IC50 is the concentration that gives 50% inhibition. In general, MIC refers to the lowest concentration found to suppress growth.

Turning to `CCCCCCCCC/C=C/C(=O)N[C@H]1C[C@@]2(O)C(=O)[C@@H]([C@H]1O)[C@H](OC)[C@@H]1O[C@@H]12`, the IC50 entry in experiment [1] (vero), in experiment [2] (kb), in experiment [3] (nci-h187) and in experiment [4] (bc) was “Not Active” in each case.
Consider `C[C@@H]1[C@H](O)[C@@H](C)/C=C/C=C/C=C/C=C/C=C/C=C/C=C/[C@H](O[C@@H]2O[C@H](C)[C@@H](O)[C@H](N)[C@@H]2O)C[C@@H]2O[C@](O)(C[C@@H](O)C[C@@H](O)[C@H](O)CC[C@@H](O)C[C@@H](O)CC(=O)O[C@H]1C)C[C@H](O)[C@H]2C(=O)O` [AMPHOTERICIN B], for which, in experiment [5], half-maximal inhibition (IC50) was put at 0.03 µM.
Consider `C[C@H]1[C@@H](O)O[C@@H]2O[C@@]3(C)CC[C@H]4[C@H](C)CC[C@@H]1[C@@]24OO3` [ARTENIMOL], for which the IC50 in experiment [6] is 0.004 µM.
`Cc1c2ccncc2c(C)c2c1[nH]c1ccccc12` [ELLIPTECINE]: the IC50 worked out at 1.69 µM in experiment [1] (setting [8]), 1.38 µM in experiment [2] (setting [9]), 4.4 µM in experiment [3] (setting [10]) and 1.2 µM in experiment [4] (setting [11]).
For `CCCCCCCCC/C=C/C(=O)N[C@H]1C[C@@]2(O)C(=O)C=C[C@@H](Cl)[C@@H]2O[C@H]1O` [ISARIOTIN F], the IC50 in experiment [1] (setting [8]) was determined as 2.9 µM; in experiment [5], 13.9 µM; in experiment [6] it was 5.1 µM; in experiment [2] (setting [9]), 15.8 µM; in experiment [3] (setting [10]), 1.6 µM; in experiment [4] (setting [11]), 2.4 µM. The molecule further registered an MIC in experiment [7] of 60.4 µM (≈ 25 µg/mL).
Take `NNC(=O)c1ccncc1` [ISONIAZID]: it took 0.37 µM (≈ 0.0507 µg/mL) to inhibit growth in experiment [7] (MIC).
